Test results published in ChEMBL document CHEMBL5705901, “Exploiting selective BCL-2 family inhibitors to dissect cell survival dependencies and define improved strategies for cancer therapy” (Sci Transl Med, 2015).

Experiments:
[1] = biological target: Induced myeloid leukemia cell differentiation protein Mcl-1 (Homo sapiens, UniProt Q07820); test: Binding affinity to MCL-1 (unknown origin) assessed as dissociation constant incubated for 1 hrs by TR-FRET assay
[2] = tested on: MOLT-4; test: Antiproliferative activity against Bcl-xl dependent human MOLT-4 cells assessed as reduction in cell viability by measuring effect concentration by CellTiter-Glo reagent based assay; type: functional
[3] = tested on: NCI-H889; test: Antiproliferative activity against human NCI-H889 assessed as reduction in cell viability incubated for 48 hrs by CellTiter-Glo cell vaibility assay; type: functional, cell-based; details: NCI-H889, 48 h
Method in brief: (§1)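 Tumour cell lines (SCLC panel and AML panel) exposed to increasing concentrations for 48 hours, then cell viability measured. Cell-killing EC50 taken from the concentration-response.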

[4] = tested on: NCI-H211; test: Antiproliferative activity against human NCI-H211 assessed as reduction in cell viability incubated for 48 hrs by CellTiter-Glo cell vaibility assay; type: functional, cell-based; details: NCI-H211, 48 h; method in brief: as §1
[5] = tested on: NCI-H187; test: Antiproliferative activity against human NCI-H187 assessed as reduction in cell viability incubated for 48 hrs by CellTiter-Glo cell vaibility assay; type: functional, cell-based; details: NCI-H187, 48 h; method in brief: as §1
[6] = tested on: NCI-H345; test: Antiproliferative activity against human NCI-H345 assessed as reduction in cell viability incubated for 48 hrs by CellTiter-Glo cell vaibility assay; type: functional, cell-based; details: NCI-H345, 48 h; method in brief: as §1
[7] = tested on: NCI-H446; test: Antiproliferative activity against human NCI-H446 assessed as reduction in cell viability incubated for 48 hrs by CellTiter-Glo cell vaibility assay; type: functional, cell-based; details: NCI-H446, 48 h; method in brief: as §1
[8] = tested on: NCI-H1048; test: Antiproliferative activity against human NCI-H1048 assessed as reduction in cell viability incubated for 48 hrs by CellTiter-Glo cell vaibility assay; type: functional, cell-based; details: NCI-H1048, 48 h; method in brief: as §1
[9] = tested on: NCI-H69; test: Antiproliferative activity against human NCI-H69 assessed as reduction in cell viability incubated for 48 hrs by CellTiter-Glo cell vaibility assay; type: functional, cell-based; details: NCI-H69, 48 h; method in brief: as §1
[10] = Antiproliferative activity against human NCI-H847 assessed as reduction in cell viability incubated for 48 hrs by CellTiter-Glo cell vaibility assay; type: functional, cell-based; details: NCI-H847, 48 h; method in brief: as §1
[11] = tested on: NCI-H1417; test: Antiproliferative activity against human NCI-H1417 assessed as reduction in cell viability incubated for 48 hrs by CellTiter-Glo cell vaibility assay; type: functional, cell-based; details: NCI-H1417, 48 h; method in brief: as §1
[12] = tested on: DMS-79; test: Antiproliferative activity against human DMS 79 assessed as reduction in cell viability incubated for 48 hrs by CellTiter-Glo cell vaibility assay; type: functional, cell-based; details: DMS-79, 48 h; method in brief: as §1
[13] = tested on: NCI-H1836; test: Antiproliferative activity against human NCI-H1836 assessed as reduction in cell viability incubated for 48 hrs by CellTiter-Glo cell vaibility assay; type: functional, cell-based; details: NCI-H1836, 48 h; method in brief: as §1
[14] = tested on: GDM-1; test: Antiproliferative activity against human GDM-1 assessed as reduction in cell viability incubated for 48 hrs by CellTiter-Glo cell vaibility assay; type: functional, cell-based; details: GDM-1, 48 h; method in brief: as §1
[15] = tested on: EOL1; test: Antiproliferative activity against human EOL1 assessed as reduction in cell viability incubated for 48 hrs by CellTiter-Glo cell vaibility assay; type: functional, cell-based; details: EOL1, 48 h; method in brief: as §1
[16] = tested on: MOLM-13; test: Antiproliferative activity against human MOLM-13 assessed as reduction in cell viability incubated for 48 hrs by CellTiter-Glo cell vaibility assay; type: functional, cell-based; details: MOLM-13, 48 h; method in brief: as §1
[17] = tested on: HL-60; test: Antiproliferative activity against human HL-60 assessed as reduction in cell viability incubated for 48 hrs by CellTiter-Glo cell vaibility assay; type: functional, cell-based; details: HL-60, 48 h; method in brief: as §1
[18] = tested on: MV4-11; test: Antiproliferative activity against human MV4-11 assessed as reduction in cell viability incubated for 48 hrs by CellTiter-Glo cell vaibility assay; type: functional, cell-based; details: MV4-11, 48 h; method in brief: as §1
[19] = tested on: ML-2; test: Antiproliferative activity against human ML-2 assessed as reduction in cell viability incubated for 48 hrs by CellTiter-Glo cell vaibility assay; type: functional, cell-based; details: ML-2, 48 h; method in brief: as §1
[20] = tested on: SIG-M5; test: Antiproliferative activity against human SIG-M5 assessed as reduction in cell viability incubated for 48 hrs by CellTiter-Glo cell vaibility assay; type: functional, cell-based; details: SIG-M5, 48 h; method in brief: as §1
[21] = tested on: OCI-AML2; test: Antiproliferative activity against human OCI-AML2 assessed as reduction in cell viability incubated for 48 hrs by CellTiter-Glo cell vaibility assay; type: functional, cell-based; details: OCI-AML2, 48 h; method in brief: as §1
[22] = Antiproliferative activity against human MOLM16 assessed as reduction in cell viability incubated for 48 hrs by CellTiter-Glo cell vaibility assay; type: functional, cell-based, MOLM-16; details: MOLM16, 48 h; method in brief: as §1
[23] = tested on: OCI-AML-5; test: Antiproliferative activity against human OCI-AML5 assessed as reduction in cell viability incubated for 48 hrs by CellTiter-Glo cell vaibility assay; type: functional, cell-based; details: OCI-AML-5, 48 h; method in brief: as §1
[24] = tested on: THP-1; test: Antiproliferative activity against human THP-1 assessed as reduction in cell viability incubated for 48 hrs by CellTiter-Glo cell vaibility assay; type: functional, cell-based; details: THP-1, 48 h; method in brief: as §1
[25] = tested on: Kasumi 1; test: Antiproliferative activity against human Kasumi 1 assessed as reduction in cell viability incubated for 48 hrs by CellTiter-Glo cell vaibility assay; type: functional, cell-based; details: Kasumi 1, 48 h; method in brief: as §1
[26] = tested on: KG-1; test: Antiproliferative activity against human KG-1 assessed as reduction in cell viability incubated for 48 hrs by CellTiter-Glo cell vaibility assay; type: functional, cell-based; details: KG-1, 48 h; method in brief: as §1
[27] = Antiproliferative activity against human HNT-34 assessed as reduction in cell viability incubated for 48 hrs by CellTiter-Glo cell vaibility assay; type: functional, cell-based; details: HNT-34, 48 h; method in brief: as §1
[28] = Antiproliferative activity against human PL-21 assessed as reduction in cell viability incubated for 48 hrs by CellTiter-Glo cell vaibility assay; type: functional, cell-based; details: PL-21, 48 h; method in brief: as §1
[29] = tested on: SKM-1; test: Antiproliferative activity against human SKM-1 assessed as reduction in cell viability incubated for 48 hrs by CellTiter-Glo cell vaibility assay; type: functional, cell-based; details: SKM-1, 48 h; method in brief: as §1
[30] = Antiproliferative activity against human UKE-1 harboring JAK2 V617F mutant assessed as reduction in cell viability incubated for 48 hrs by CellTiter-Glo cell vaibility assay; type: functional, cell-based; details: UKE1, 48 h; method in brief: as §1
[31] = tested on: SET-2; test: Antiproliferative activity against human SET2 harboring JAK2 V617F mutant assessed as reduction in cell viability incubated for 48 hrs by CellTiter-Glo cell vaibility assay; type: functional, cell-based; details: SET-2, 48 h; method in brief: as §1
[32] = tested on: HEL; test: Antiproliferative activity against human HEL harboring JAK2 V617F mutant assessed as reduction in cell viability incubated for 48 hrs by CellTiter-Glo cell vaibility assay; type: functional, cell-based; method in brief: as §1
[33] = Antiproliferative activity against human OCI-M2 assessed as reduction in cell viability incubated for 48 hrs by CellTiter-Glo cell vaibility assay; type: functional, cell-based; details: OCI-M2, 48 h; method in brief: as §1
[34] = Antiproliferative activity against human OCI-M1 assessed as reduction in cell viability incubated for 48 hrs by CellTiter-Glo cell vaibility assay; type: functional, cell-based; details: OCI-M1, 48 h; method in brief: as §1
[35] = tested on: OCI-AML-3; test: Antiproliferative activity against human OCI-AML-3 assessed as reduction in cell viability incubated for 48 hrs by CellTiter-Glo cell vaibility assay; type: functional, cell-based; details: OCI-AML-3, 48 h; method in brief: as §1
[36] = tested on: NOMO-1; test: Antiproliferative activity against human NOMO-1 assessed as reduction in cell viability incubated for 48 hrs by CellTiter-Glo cell vaibility assay; type: functional, cell-based; details: NOMO-1, 48 h; method in brief: as §1
[37] = Antiproliferative activity against human ME-1 assessed as reduction in cell viability incubated for 48 hrs by CellTiter-Glo cell vaibility assay; type: functional, cell-based; details: ME-1, 48 h; method in brief: as §1
[38] = Inhibition of granulocyte colony formation in human bone marrow cells at 0.1 to 20 uM incubated for 14 to 16 days by light microscopic analysis; type: toxicity, cell-based; details: bone marrow cell, dose lower 0.1 µM, time lower 14 day, dose upper 20 µM, time upper 16 day
Method in brief: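 Isolated human bone marrow cells cultured in semisolid medium with increasing inhibitor concentrations; granulocyte (neutrophil) colonies counted by light microscopy after 15–16 days; triplicate means with SD; Student's t test versus solvent control.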

[39] = Inhibition of granulocyte colony formation in human bone marrow cells at 0.1 to 20 uM incubated for 14 to 16 days in presence of docetaxel by light microscopic analysis; type: toxicity, cell-based; details: bone marrow cell, dose lower 0.1 µM, time lower 14 day, dose upper 20 µM, time upper 16 day
Method in brief: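 Human bone marrow granulocyte colony-forming assay in semisolid medium, increasing inhibitor concentrations ± 5 nM docetaxel; colonies counted by light microscopy after 14 days; triplicate means with SD; combinations compared with docetaxel alone by Student's t test.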

Sequence of Induced myeloid leukemia cell differentiation protein Mcl-1 (Q07820 whole entry): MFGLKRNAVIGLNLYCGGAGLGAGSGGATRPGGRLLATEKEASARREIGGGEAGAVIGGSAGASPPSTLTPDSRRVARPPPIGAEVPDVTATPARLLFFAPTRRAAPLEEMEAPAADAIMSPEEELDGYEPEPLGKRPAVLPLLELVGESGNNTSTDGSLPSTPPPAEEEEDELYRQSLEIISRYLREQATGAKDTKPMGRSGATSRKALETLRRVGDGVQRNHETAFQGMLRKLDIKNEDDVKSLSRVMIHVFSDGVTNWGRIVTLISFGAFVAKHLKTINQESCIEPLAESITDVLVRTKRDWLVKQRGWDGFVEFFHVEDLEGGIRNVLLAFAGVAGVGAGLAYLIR

CC1(C)CCC(CN2CCN(c3ccc(C(=O)NS(=O)(=O)c4ccc(NCC5CCOCC5)c([N+](=O)[O-])c4)c(Oc4cnc5[nH]ccc5c4)c3)CC2)=C(c2ccc(Cl)cc2)C1 [VENETOCLAX]
Ki [1]: > 0.444 µM | EC50 [2]: > 5 µM | EC50 [3]: 0.015 µM | EC50 [4]: 0.33 µM | EC50 [5]: 0.85 µM | EC50 [6]: 1.2 µM | EC50 [7]: 2.4 µM | EC50 [8]: 2.7 µM | EC50 [9]: 3.86 µM | EC50 [10]: 3.9 µM | EC50 [11]: 4.1 µM | EC50 [12]: 4.62 µM | EC50 [13]: 5 µM | EC50 [14]: 0.1 µM | EC50 [15]: 0.1 µM | EC50 [16]: 0.1 µM | EC50 [17]: 0.1 µM | EC50 [18]: 0.1 µM | EC50 [19]: 0.1 µM | EC50 [20]: 0.1 µM | EC50 [21]: 0.1 µM | EC50 [22]: 0.04 µM | EC50 [23]: 0.11 µM | EC50 [24]: 0.82 µM | EC50 [25]: 1 µM | EC50 [26]: 1.2 µM | EC50 [27]: 1.7 µM | EC50 [28]: 1.81 µM | EC50 [29]: 2.53 µM | EC50 [30]: 3.06 µM | EC50 [31]: 3.33 µM | EC50 [32]: 3.37 µM | EC50 [33]: 4.05 µM | EC50 [34]: > 5 µM | EC50 [35]: > 5 µM | EC50 [36]: > 5 µM | EC50 [37]: > 5 µM | Activity [38]: Toxic | Activity [39]: Toxic
